In brackets after ≈: the same amount, converted by molar mass.
Columns and labels:
[1] = Selectivity index, ratio of IC50 for Class 1/2b HDAC in human Jurkat E6.1 cells using Boc-Lys-(Ac)-AMC as substrate to IC50 for Class 2A HDAC4 in human Jurkat E6.1 cells using Boc-Lys-(TFA)-AMC as substrate by fluorogenic assay
Method in brief: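 Human Jurkat E6.1 cells were assayed with two fluorogenic substrates. Boc-Lys-(TFA)-AMC reports class IIa activity, mostly HDAC4 in this line, and Boc-Lys-(Ac)-AMC reports class I/IIb activity. IC50s are geometric means of three experiments.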

[2] = target: T1, Histone deacetylase 4 (Homo sapiens, UniProt P56524); assay: Inhibition of Class 2A HDAC4 in human Jurkat E6.1 cells using Boc-Lys-(TFA)-AMC as substrate by fluorogenic assay; type: cell-based
Method in brief: (§1)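 Whole-cell assay in Jurkat E6.1 cells with artificial fluorogenic substrates: Boc-Lys-(TFA)-AMC for class IIa/HDAC8 activity, which in this line is mostly HDAC4, and Boc-Lys-(Ac)-AMC for class I/IIb activity. IC50 given as the geometric mean of three experiments.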

[3] = Inhibition of Class 1/2b HDAC in human Jurkat E6.1 cells using Boc-Lys-(Ac)-AMC as substrate by fluorogenic assay; type: cell-based; method in brief: as §1
[4] = target: T1, Histone deacetylase 4; assay: Inhibition of HDAC4 (unknown origin) using Boc Lys(TFA) as substrate by fluorogenic assay
Method in brief: (§2)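 Biochemical HDAC isoform assay with the artificial fluorogenic substrate Boc-Lys-(TFA)-AMC, which is specific to class IIa enzymes and HDAC8. IC50 taken as the geometric mean of three experiments.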

[5] = Kinetic solubility of the compound; type: physicochemical; details: read-out: Kinetic_solubility
[6] = Efflux ratio of permeability from basolateral to apical over apical to basolateral side in dog MDCK-MDR1 cells relative to wild type MDCK cells; type: ADME, cell-based, Canis lupus familiaris
[7] = Intrinsic Clearance in mouse liver microsomes; type: ADME, Microsome; details: read-out: CLH
[8] = Apparent permeability of the compound in dog MDCK-MDR1 cells; type: ADME, cell-based, Canis lupus familiaris
[9] = target: Histone deacetylase 1 (Homo sapiens, UniProt Q13547); assay: Inhibition of HDAC1 (unknown origin) using Ac-Arg-Gly-Lys(Ac) as substrate by fluorogenic assay
[10] = target: T2, Protein deacetylase HDAC6 (Homo sapiens, UniProt Q9UBN7); assay: Inhibition of HDAC6 (unknown origin) expressed in human HEK-Freestyle cells using Boc-Lys(Ac) as substrate by fluorogenic assay; type: cell-based
T2 sequence (Q9UBN7 whole entry): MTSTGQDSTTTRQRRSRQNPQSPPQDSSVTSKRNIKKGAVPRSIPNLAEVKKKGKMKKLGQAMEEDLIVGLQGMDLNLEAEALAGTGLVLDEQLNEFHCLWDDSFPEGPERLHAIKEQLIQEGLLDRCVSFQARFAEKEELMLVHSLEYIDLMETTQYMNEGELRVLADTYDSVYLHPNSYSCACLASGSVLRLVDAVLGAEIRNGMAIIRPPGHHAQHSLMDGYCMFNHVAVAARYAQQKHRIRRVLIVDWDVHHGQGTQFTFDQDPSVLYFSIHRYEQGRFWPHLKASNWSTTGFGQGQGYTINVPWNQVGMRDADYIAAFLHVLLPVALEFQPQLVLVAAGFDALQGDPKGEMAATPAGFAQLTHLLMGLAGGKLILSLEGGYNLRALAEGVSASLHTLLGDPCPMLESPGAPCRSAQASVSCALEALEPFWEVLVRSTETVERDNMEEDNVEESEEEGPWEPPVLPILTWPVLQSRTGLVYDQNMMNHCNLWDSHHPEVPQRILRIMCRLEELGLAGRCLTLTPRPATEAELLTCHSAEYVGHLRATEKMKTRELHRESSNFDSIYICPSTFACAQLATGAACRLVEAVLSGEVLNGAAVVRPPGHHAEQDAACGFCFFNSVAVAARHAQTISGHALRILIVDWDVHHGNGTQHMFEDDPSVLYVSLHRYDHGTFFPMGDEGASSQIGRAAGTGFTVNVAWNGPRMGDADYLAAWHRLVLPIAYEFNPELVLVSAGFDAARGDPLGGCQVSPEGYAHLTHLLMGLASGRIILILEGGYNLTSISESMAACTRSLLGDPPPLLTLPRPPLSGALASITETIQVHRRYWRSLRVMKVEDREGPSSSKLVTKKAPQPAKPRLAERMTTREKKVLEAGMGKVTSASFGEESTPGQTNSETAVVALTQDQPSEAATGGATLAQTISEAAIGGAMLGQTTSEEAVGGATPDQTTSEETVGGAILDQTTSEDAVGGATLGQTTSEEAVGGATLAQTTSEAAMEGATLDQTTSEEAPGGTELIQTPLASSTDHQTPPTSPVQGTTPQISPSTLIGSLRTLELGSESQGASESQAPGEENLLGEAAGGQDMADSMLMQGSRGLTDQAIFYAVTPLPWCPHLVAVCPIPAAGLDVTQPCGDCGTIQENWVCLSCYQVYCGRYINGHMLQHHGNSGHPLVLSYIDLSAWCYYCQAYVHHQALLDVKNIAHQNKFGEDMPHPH
Method in brief: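 HDAC6 was supplied as lysate of HEK cells overexpressing the enzyme. Activity was read with the class I/IIb-specific fluorogenic substrate Boc-Lys-(Ac)-AMC. IC50 is the geometric mean of three experiments.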

[11] = target: Histone deacetylase 5 (Homo sapiens, UniProt Q9UQL6); assay: Inhibition of HDAC5 (unknown origin) using Boc Lys(TFA) as substrate by fluorogenic assay; method in brief: as §2
[12] = target: Histone deacetylase 3/Nuclear receptor corepressor 1 (HDAC3/NCoR1) (Homo sapiens); assay: Inhibition of HDAC3/NCOR1 (unknown origin) using Boc-Lys(Ac) as substrate by fluorogenic assay
[13] = target: Histone deacetylase 2 (Homo sapiens, UniProt Q92769); assay: Inhibition of HDAC2 (unknown origin) using Ac-Arg-Gly-Lys(Ac) as substrate by fluorogenic assay
[14] = target: Histone deacetylase 9 (Homo sapiens, UniProt Q9UKV0); assay: Inhibition of HDAC9 (unknown origin) using Boc Lys(TFA) as substrate by fluorogenic assay; method in brief: as §2
[15] = target: T3, Histone deacetylase 8 (Homo sapiens, UniProt Q9BY41); assay: Inhibition of HDAC8 (unknown origin) using Boc-Lys(TFA) as substrate by fluorogenic assay; method in brief: as §2
T3 sequence (Q9BY41 whole entry): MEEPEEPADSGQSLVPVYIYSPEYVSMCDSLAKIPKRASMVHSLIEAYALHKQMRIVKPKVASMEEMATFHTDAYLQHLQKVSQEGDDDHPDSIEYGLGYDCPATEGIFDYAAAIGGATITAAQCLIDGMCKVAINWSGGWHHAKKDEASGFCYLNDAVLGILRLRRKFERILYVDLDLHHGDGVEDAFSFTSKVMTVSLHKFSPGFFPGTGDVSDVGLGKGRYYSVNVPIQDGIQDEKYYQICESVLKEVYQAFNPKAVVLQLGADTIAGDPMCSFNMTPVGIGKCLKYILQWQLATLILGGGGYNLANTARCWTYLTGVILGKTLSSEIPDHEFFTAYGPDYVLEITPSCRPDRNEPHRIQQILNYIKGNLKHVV

[16] = Chemical stability of the compound in DMSO-d6 measured for 9 days at room temperature by 1H-NMR spectroscopy; type: physicochemical; details: 216 h; time 9 day

T1 sequence (P56524 whole entry): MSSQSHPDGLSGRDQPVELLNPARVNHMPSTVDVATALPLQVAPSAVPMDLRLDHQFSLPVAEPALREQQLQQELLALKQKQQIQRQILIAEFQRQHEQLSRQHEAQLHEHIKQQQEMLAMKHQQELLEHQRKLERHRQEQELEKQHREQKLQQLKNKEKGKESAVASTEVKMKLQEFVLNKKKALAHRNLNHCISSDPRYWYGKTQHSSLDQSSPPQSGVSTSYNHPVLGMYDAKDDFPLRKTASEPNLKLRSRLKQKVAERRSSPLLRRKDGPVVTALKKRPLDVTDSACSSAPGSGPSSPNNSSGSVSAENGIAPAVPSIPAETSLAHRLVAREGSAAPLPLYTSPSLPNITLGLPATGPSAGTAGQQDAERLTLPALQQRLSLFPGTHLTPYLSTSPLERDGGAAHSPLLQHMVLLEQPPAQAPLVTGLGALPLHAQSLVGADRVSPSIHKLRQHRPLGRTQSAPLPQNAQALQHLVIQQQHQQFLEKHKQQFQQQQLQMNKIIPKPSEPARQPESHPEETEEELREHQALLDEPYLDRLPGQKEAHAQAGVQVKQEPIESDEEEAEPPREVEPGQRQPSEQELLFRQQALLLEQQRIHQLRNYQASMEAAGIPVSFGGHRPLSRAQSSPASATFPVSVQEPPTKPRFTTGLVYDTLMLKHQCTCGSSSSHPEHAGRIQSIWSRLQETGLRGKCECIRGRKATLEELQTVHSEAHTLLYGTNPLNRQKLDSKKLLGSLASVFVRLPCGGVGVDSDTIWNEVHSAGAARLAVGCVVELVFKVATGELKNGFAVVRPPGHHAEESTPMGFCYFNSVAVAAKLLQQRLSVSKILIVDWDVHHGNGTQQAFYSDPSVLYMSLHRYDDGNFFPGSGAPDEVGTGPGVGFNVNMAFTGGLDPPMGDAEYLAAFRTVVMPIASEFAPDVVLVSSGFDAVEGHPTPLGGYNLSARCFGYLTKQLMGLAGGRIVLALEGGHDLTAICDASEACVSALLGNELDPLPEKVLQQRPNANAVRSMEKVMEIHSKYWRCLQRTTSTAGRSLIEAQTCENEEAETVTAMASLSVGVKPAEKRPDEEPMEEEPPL
Sequence of Histone deacetylase 1 (Q13547 whole entry): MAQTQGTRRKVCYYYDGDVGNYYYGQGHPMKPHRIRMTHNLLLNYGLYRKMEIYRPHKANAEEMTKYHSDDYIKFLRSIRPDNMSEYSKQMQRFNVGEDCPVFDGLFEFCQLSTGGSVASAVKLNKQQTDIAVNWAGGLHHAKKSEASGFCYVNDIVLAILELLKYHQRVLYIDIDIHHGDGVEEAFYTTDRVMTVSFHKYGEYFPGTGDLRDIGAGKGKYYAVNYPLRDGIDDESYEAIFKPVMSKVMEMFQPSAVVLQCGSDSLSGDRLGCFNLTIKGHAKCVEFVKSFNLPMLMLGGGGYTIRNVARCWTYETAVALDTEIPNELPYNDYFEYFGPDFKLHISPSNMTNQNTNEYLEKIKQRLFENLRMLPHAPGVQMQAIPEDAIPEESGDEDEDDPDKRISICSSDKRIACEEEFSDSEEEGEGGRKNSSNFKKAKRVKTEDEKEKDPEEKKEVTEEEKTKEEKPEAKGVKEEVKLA
Sequence of Histone deacetylase 2 (Q92769 whole entry): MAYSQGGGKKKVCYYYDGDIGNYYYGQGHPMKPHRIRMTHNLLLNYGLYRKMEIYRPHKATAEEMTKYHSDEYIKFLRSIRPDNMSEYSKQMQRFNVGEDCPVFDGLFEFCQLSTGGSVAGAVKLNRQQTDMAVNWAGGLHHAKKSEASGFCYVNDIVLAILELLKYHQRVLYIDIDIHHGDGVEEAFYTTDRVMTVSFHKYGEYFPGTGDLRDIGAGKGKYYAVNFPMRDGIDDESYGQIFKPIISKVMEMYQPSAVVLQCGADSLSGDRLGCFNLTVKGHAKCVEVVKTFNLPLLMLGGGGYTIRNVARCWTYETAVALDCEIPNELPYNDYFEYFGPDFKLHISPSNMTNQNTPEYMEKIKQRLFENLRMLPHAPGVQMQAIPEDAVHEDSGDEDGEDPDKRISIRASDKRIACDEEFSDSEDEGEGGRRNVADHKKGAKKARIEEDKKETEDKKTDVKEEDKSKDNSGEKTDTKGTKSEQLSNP
Sequence of Histone deacetylase 5 (Q9UQL6 whole entry): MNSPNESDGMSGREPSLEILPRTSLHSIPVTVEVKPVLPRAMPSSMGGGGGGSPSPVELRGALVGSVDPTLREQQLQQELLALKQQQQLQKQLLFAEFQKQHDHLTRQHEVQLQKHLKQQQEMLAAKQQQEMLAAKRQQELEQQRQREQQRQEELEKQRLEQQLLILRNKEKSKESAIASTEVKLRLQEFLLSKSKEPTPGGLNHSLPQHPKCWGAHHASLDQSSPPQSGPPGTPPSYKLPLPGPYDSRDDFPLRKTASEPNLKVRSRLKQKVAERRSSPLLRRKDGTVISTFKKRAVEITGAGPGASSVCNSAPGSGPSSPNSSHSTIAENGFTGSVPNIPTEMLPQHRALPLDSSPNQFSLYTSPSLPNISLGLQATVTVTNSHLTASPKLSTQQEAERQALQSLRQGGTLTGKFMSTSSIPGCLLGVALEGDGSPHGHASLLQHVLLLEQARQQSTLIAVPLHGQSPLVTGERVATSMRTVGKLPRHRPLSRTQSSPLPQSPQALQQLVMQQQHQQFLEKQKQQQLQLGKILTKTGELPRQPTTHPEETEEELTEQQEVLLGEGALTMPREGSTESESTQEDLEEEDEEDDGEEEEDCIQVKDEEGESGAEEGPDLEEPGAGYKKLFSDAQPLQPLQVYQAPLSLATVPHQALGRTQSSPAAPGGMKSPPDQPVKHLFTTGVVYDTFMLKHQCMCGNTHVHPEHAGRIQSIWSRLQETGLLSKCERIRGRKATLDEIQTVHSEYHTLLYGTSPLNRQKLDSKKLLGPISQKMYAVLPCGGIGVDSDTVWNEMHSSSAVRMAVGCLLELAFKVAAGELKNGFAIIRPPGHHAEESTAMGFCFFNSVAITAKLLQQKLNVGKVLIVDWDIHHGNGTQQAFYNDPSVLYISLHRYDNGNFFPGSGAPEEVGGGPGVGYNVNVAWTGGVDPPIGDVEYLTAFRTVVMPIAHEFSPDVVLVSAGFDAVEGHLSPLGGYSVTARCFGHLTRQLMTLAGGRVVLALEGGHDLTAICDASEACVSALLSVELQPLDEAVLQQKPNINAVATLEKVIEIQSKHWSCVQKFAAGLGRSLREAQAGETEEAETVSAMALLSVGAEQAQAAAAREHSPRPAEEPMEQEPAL
Sequence of Histone deacetylase 9 (Q9UKV0 whole entry): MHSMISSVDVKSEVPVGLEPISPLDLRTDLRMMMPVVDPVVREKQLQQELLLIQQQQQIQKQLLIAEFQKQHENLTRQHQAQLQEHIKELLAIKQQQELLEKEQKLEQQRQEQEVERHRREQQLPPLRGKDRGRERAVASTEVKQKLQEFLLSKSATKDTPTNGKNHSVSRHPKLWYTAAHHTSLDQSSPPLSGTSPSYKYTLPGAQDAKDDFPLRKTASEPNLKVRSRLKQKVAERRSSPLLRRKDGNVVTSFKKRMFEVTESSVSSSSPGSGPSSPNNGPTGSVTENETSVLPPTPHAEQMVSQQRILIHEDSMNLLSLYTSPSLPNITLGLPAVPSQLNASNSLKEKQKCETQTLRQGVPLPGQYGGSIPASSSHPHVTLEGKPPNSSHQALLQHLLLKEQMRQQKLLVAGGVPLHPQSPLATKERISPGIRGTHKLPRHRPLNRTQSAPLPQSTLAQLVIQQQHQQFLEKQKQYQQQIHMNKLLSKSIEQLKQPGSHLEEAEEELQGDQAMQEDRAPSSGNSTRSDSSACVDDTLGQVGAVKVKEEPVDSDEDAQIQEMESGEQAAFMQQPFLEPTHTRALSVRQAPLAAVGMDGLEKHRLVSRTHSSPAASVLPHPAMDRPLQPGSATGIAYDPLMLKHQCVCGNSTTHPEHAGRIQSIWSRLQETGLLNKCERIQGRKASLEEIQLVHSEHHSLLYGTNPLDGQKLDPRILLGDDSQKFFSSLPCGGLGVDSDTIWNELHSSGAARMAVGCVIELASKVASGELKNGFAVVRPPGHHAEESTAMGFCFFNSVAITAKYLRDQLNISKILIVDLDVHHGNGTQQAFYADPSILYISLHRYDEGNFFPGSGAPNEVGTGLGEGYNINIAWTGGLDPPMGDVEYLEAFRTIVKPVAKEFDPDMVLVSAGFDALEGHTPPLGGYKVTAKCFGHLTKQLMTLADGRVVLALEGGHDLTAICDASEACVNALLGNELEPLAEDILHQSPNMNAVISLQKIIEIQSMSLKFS

SMILES	IC50 [2]	IC50 [3]	IC50 [4]	solubility kinetic [5]	Ratio [6]	CLint scaled [7]	Ratio IC50 [1]	other results
C[C@@H](CN1CCCC1)NC(=O)c1ccc(-c2noc(C(F)(F)F)n2)cc1	730 nM	43000 nM	50 nM				59	
C[C@H](CN1CCC[C@H]1C)NC(=O)c1ccc(-c2noc(C(F)(F)F)n2)cc1	600 nM	14000 nM	70 nM	178 µM (≈ 68.1 µg/mL)				
CC(C)(CN1CCCC1)NC(=O)c1ccc(-c2noc(C(F)(F)F)n2)cc1	310 nM	12000 nM	280 nM				39	
C[C@H](CN1CCC[C@@H](OC(F)F)C1)NC(=O)c1ccc(-c2noc(C(F)(F)F)n2)cc1	60 nM	3600 nM	20 nM		1.2	661 mL/min/kg	60	
CCCN(CCC)C[C@@H](C)NC(=O)c1ccc(-c2noc(C(F)F)n2)cc1	19000 nM		890 nM					
C[C@H](CN1CCCCCC1)NC(=O)c1ccc(-c2noc(C(F)(F)F)n2)cc1	30 nM	1700 nM	10 nM		1.2	128 mL/min/kg	57	
C[C@H](CN1CCCC1)NC(=O)c1ccc(-c2noc(C(F)(F)F)n2)cc1	70 nM	10000 nM	10 nM	178 µM (≈ 65.6 µg/mL)	2.2	65 mL/min/kg	143	
CCCN(CCC)C[C@@H](C)NC(=O)c1ccc(-c2nc(C(F)(F)F)no2)cc1	> 50000 nM		28000 nM					

Further lines, with some results ahead:

IC50 [2]	IC50 [3]	IC50 [4]	solubility kinetic [5]	Ratio [6]	CLint scaled [7]	SMILES	Ratio IC50 [1]	other results
180 nM	6400 nM	40 nM				O=C(NC1(CN2CCCC2)CC1)c1ccc(-c2noc(C(F)(F)F)n2)cc1	36	
> 50000 nM		> 50000 nM				CCCN(CCC)C[C@@H](C)NC(=O)c1ccc(-c2noc(C)n2)cc1		
10 nM	520 nM	2 nM	150 µM (≈ 61.6 µg/mL)	1	1290 mL/min/kg	C[C@H](CN1CCCC(C)(C)C1)NC(=O)c1ccc(-c2noc(C(F)(F)F)n2)cc1	52	
1300 nM	> 50000 nM	230 nM	52 µM (≈ 21 µg/mL)			C[C@H](CN1CCC(F)(F)C1)NC(=O)c1ccc(-c2noc(C(F)(F)F)n2)cc1	>38	
> 50000 nM		> 50000 nM				CCCN(CCC)C[C@@H](C)NC(=O)c1ccc(-c2ncon2)cc1		
70 nM	9000 nM		157 µM (≈ 60 µg/mL)	1.6	66 mL/min/kg	C[C@H](CN1CCCCC1)NC(=O)c1ccc(-c2noc(C(F)(F)F)n2)cc1	129	
10 nM	1500 nM	3 nM	51 µM (≈ 22.9 µg/mL)	1.1	757 mL/min/kg	C[C@H](CN1CCC[C@H](OC(F)F)C1)NC(=O)c1ccc(-c2noc(C(F)(F)F)n2)cc1	150	
100 nM	10300 nM	30 nM		1.2	214 mL/min/kg	C[C@H](CN1CCC(F)CC1)NC(=O)c1ccc(-c2noc(C(F)(F)F)n2)cc1	103	
250 nM	3700 nM	30 nM	169 µM (≈ 59.9 µg/mL)		76 mL/min/kg	O=C(NCCN1CCCC1)c1ccc(-c2noc(C(F)(F)F)n2)cc1		Papp [8]: 60.4 ×10⁻⁶ cm/s; IC50 [9]: 13000 nM; IC50 [10]: 9800 nM; IC50 [11]: 90 nM; IC50 [12]: 5100 nM; IC50 [13]: 26000 nM; IC50 [14]: 70 nM; IC50 [15]: 2800 nM
	3000 nM		140 µM (≈ 55.8 µg/mL)		834 mL/min/kg	CCCN(CCC)C[C@@H](C)NC(=O)c1ccc(-c2noc(C(F)(F)F)n2)cc1		Papp [8]: 54.1 ×10⁻⁶ cm/s; IC50 [9]: 6000 nM; Stabilty [16]: Stable; IC50 [10]: 6400 nM; IC50 [13]: 9300 nM; IC50 [15]: 2900 nM
380 nM	> 50000 nM	130 nM	25 µM (≈ 10.5 µg/mL)			C[C@H](CN1CCC(F)(F)CC1)NC(=O)c1ccc(-c2noc(C(F)(F)F)n2)cc1	>132	
